One experiment has as its system Cardiac atrium. To be noted: Rattus norvegicus, Wistar, 1 uM.
The target in experiment [1] is T1, Sodium channel protein type 5 subunit alpha (Homo sapiens, UniProt Q14524). Kind of experiment: Inhibition of human Nav1.5 channel expressed in HEK293 cells assessed as blockade of veratridine-induced late inward sodium current elicited at -30 mV from holding potential -90 mV at 10 uM by patch clamp method. The experiment is classed as cell-based. The procedure, abridged:
(§1)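 HEK293 cells expressing hNaV1.5, room temperature (19-22 °C). Pipette (mmol): NaCl 10, CsCl 110, CaCl2 1, HEPES 10, EGTA 10, Mg-ATP 5, glucose 10, pH 7.3; bath: NaCl 30, CsCl 100, MgCl2 2, CaCl2 2, HEPES 10, glucose 5, pH 7.4. Veratridine 40 μM; 350 ms pulses to -30 mV at 0.2 Hz; late INa = mean current over last 10 ms; DMSO final 0.1%.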
(In general: The patch-clamp technique gives a direct electrical read-out from membranes.)

The subject of experiment [2] is Heart. Kind of experiment: Cardioprotective activity in Langendorff-perfused guinea pig heart assessed as inhibition of global ischemia-induced diastolic contracture at 1 uM. The experiment is classed as functional. As to conditions: Cavia porcellus. The procedure, abridged:
(§2)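 Female Hartley guinea pig hearts, Langendorff-perfused at constant 800 mm H2O with modified Krebs (pH 7.4, 95% O2/5% CO2), 37 °C, LV latex balloon. After 45-60 min equilibration, compound or vehicle perfused 15 min, then 50 min global normothermic ischemia and 60 min reperfusion; one concentration per heart. LVDP, end-diastolic pressure, heart rate, dP/dt, coronary flow recorded.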

Experiment [3] deals with T1, Sodium channel protein type 5 subunit alpha. Description: Inhibition of human Nav1.5 channel expressed in HEK293 cells assessed as blockade of veratridine-induced late inward sodium current elicited at -30 mV from holding potential -110 mV at 10 uM by patch clamp method. The experiment is classed as cell-based. An outline of the steps: as §1
A further experiment relates to Plasma. Description: Cardioprotective activity in […] Landrace pig assessed decrease in troponin 1 plasma level administered iv 60 mins before ischemia measured after 6 hrs of reperfusion. Format: functional, organism-based. To be noted: Sus scrofa.
The species named for experiment [4] is Sus scrofa. Description: Cardioprotective activity against myocardial ischemia-reperfusion in Landrace pig heart assessed as prevention of post reperfusion injury after 48 hrs. The experiment is classed as functional, tissue-based. The procedure, abridged:
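Anaesthetised male Landrace pigs (18-25 kg); LCX occluded 60 min, reperfused 48 h. Compound i.v. bolus 10 min pre-ischemia plus infusion through occlusion and first 30 min reperfusion. Evans blue delineates area at risk, TTC (0.1%) stains viable tissue; 10 mm LV slices imaged; necrosis expressed as % of area at risk. Means ± SEM; ANOVA with Dunnett's test.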

A short description of experiment [5]: Cardioprotective activity in […] Landrace pig heart assessed decrease in myocardial infarct volume […] followed by 30 mins of reperfusion. More on the design: scale not given: the % may be the effect or the level left. Format: functional, Sus scrofa.
The test system of experiment [6] is Sus scrofa. Description: Cardioprotective activity in […] Landrace pig heart assessed as change in blood flow administered iv 60 mins before ischemia followed by 48 hrs of reperfusion. The experiment is classed as functional, organism-based.
Experiment [7] has as its system Heart. Description: Cardiovascular activity in Langendorff-perfused guinea pig heart assessed as change in left ventricular developed pressure at 1 uM. Format: functional, Cavia porcellus. An outline of the steps:
as §2

The species named for experiment [8] is Sus scrofa. Kind of experiment: Cardioprotective activity in […] Landrace pig assessed enhancement of Na+ current. Format: functional, organism-based.
Experiment [9] relates to Heart. Description: Cardiovascular activity in Langendorff-perfused guinea pig heart assessed as change in coronary vascular resistance at 1 uM. The experiment is classed as functional, Cavia porcellus. The procedure, abridged: as §2
In experiment [10] the test system is Heart. Kind of experiment: Cardiovascular activity in Langendorff-perfused guinea pig heart assessed as change in heart rate at 1 uM. The experiment is classed as functional, Cavia porcellus. The procedure, abridged:
as §2

Experiment [11] has as its system Sus scrofa. Description: Cardioprotective activity in […] Landrace pig heart assessed as change collateral circulation administered iv 60 mins before ischemia followed by 48 hrs of reperfusion. The experiment is classed as functional, organism-based.
The nature of experiment [12]: Cardioprotective activity in […] Landrace pig heart assessed decrease in myocardial infarct size […]. Also noted: scale not given: the % may be the effect or the level left. Format: functional, Sus scrofa.

Calls of active or inactive are those of the source. The rule behind the calls is not given here.

T1 sequence (Q14524 whole entry): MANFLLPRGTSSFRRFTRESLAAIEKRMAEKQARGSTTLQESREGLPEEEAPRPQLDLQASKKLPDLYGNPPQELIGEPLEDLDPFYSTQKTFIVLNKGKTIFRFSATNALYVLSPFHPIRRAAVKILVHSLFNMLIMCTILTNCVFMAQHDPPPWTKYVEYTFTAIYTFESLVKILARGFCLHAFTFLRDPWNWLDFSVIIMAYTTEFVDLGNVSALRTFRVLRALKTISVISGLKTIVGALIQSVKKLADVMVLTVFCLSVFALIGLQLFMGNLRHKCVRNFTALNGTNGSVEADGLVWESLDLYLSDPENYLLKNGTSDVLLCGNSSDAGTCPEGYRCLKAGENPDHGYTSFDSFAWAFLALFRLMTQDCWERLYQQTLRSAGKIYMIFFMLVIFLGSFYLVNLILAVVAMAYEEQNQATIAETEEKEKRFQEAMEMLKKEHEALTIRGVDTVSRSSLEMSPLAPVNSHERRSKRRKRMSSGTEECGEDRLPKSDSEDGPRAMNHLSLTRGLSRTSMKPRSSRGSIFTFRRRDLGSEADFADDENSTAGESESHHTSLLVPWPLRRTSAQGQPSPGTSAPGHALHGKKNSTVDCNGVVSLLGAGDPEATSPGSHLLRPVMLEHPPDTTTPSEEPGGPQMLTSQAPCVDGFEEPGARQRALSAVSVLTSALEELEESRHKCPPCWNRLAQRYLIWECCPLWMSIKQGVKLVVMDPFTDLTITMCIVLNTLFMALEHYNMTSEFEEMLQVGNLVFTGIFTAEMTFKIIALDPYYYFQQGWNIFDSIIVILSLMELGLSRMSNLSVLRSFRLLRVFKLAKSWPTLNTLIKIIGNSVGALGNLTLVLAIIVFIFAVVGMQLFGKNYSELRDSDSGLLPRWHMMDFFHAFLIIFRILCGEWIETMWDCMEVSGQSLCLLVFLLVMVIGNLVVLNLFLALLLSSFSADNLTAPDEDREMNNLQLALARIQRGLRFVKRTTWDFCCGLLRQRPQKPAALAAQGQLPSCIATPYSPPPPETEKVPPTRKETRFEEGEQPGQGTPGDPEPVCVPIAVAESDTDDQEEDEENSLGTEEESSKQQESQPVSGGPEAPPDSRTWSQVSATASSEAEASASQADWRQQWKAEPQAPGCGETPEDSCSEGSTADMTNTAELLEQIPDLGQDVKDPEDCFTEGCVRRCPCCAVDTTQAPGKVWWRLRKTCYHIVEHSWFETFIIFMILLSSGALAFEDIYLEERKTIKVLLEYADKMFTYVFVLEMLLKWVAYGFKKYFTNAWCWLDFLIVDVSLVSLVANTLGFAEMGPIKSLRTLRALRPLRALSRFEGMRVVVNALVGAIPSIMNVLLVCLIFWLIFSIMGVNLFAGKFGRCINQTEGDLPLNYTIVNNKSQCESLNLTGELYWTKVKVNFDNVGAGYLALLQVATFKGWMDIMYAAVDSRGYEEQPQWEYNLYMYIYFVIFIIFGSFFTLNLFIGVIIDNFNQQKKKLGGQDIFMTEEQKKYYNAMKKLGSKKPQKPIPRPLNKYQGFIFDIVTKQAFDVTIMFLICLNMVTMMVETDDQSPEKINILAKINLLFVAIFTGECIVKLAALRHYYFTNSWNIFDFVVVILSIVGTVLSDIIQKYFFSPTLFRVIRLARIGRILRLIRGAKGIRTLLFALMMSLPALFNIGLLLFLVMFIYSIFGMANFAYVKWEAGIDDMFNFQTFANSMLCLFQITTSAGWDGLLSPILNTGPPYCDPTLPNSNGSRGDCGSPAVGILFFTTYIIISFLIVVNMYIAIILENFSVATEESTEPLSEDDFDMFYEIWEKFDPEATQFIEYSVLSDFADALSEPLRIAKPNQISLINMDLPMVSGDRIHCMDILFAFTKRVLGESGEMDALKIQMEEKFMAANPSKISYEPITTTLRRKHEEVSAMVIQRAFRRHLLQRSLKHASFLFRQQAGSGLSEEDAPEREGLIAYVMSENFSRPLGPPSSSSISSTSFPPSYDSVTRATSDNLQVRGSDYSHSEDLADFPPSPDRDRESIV

By inhibition is commonly meant the drop in the measured response relative to a control, in per cent. Consider `NC1=N[C@H](O)[C@H]2[C@H]3O[C@]4(O)O[C@@H]([C@@H](O)[C@@]2(N1)[C@@H]4O)[C@]3(O)CO`, for which the inhibition in the experiment on Cardiac atrium turned out to be 64%.

As to `C[C@@H](CN[C@@H]1COc2ccccc2SC1)CSc1cccc2c1OCO2`, the results for the inhibition at 10 µM in [1] and in experiment [3] were 54% and 32%, respectively. The inhibition at 1 µM with Heart [2] was 22%.

Regarding `C[C@@H](CN[C@@H]1COc2ccccc2SC1)CSc1cccc2ncoc12`, the inhibition at 10 µM worked out at 26% in experiment [1] and 16% in experiment [3]. In addition, in the experiment with Heart [2], the inhibition at 1 µM amounted to 84%.

Turning to `CC(C)c1ccc(C(=O)N=C(N)N)cc1S(C)(=O)=O` [CARIPORIDE], the inhibition at 1 µM with Heart [2] stood at 6%. Besides, the outcome with Plasma and in the experiment filed under Sus scrofa [4] was Active. Moreover, the Activity in experiment [5] is 6.8%.

Consider `Cc1ccccc1SC[C@@H](C)CN[C@@H]1COc2ccccc2SC1`, for which the inhibition at 10 µM in experiment [1] is 14%; in experiment [3], 11%.

As to `COc1c(C)cccc1SC[C@@H](C)CN[C@@H]1COc2ccccc2SC1`, the inhibition at 10 µM was found to be 32% in [1] and 28% in experiment [3].

Regarding `CC(C)c1cccc(SC[C@@H](C)CN[C@@H]2COc3ccccc3SC2)c1O`, the inhibition at 10 µM in [1] was found to be 46%; in [3] it was 38%.

Consider `Cc1cccc(SC[C@@H](C)CN[C@@H]2COc3ccccc3SC2)c1CO`, for which the inhibition at 10 µM in experiment [1] came out at 58%; in [3], 45%. For the same compound, the inhibition at 1 µM in the experiment with Heart [2] came out at 31%.

With `C[C@@H](CN[C@@H]1COc2ccccc2SC1)CSc1cccc2c1OCC2`, the inhibition at 10 µM in experiment [1] was determined as 56%; in experiment [3], 47%. Further, the inhibition at 1 µM with Heart [2] came to 72%.

For the compound `Cc1cccc(SC[C@@H](C)CN[C@@H]2COc3ccccc3SC2)c1O`, the result in the experiment on Sus scrofa [6], in the experiment listed under Sus scrofa [8] and with Sus scrofa [11] was inactive. Further, the results for the inhibition at 10 µM in experiment [1] and in experiment [3] were 87% and 73%, respectively. For the same compound, the Activity in the experiment with Heart [7] is reported as -5.9 mmHg; in the experiment on Heart [9], -1.6 dyn.s.cm'-5.10'4; in the experiment on Heart [10] it was 0.1 bpm; in [12], 3.5%. Also, the inhibition at 1 µM in the experiment on Heart [2] turned out to be 70%. In addition, the outcome in the experiment with Plasma and in the experiment filed under Sus scrofa [4] was Active.

Consider `COc1ccccc1SC[C@@H](C)CN[C@@H]1COc2ccccc2SC1`, for which the inhibition at 1 µM in the experiment with Heart [2] came out at 65%.

`COc1cccc(SC[C@@H](C)CN[C@@H]2COc3ccccc3SC2)c1O`: the inhibition at 10 µM amounted to 46% in [1] and 35% in experiment [3]. Besides, the inhibition at 1 µM in the experiment on Heart [2] turned out to be 46%.

As for `C[C@@H](CN[C@@H]1COc2ccccc2SC1)CSc1cccc(F)c1O`, the inhibition at 10 µM came out at 40% in experiment [1] and 38% in [3]. In the experiment with Heart [2], the inhibition at 1 µM stood at 54%.

For `C[C@@H](CN[C@@H]1COc2ccccc2SC1)CSc1cccc2cn[nH]c12`, the inhibition at 10 µM amounted to 44% in [1] and 34% in experiment [3]. For the same compound, the inhibition at 1 µM with Heart [2] was 73%.

As for `C[C@@H](CN[C@@H]1COc2ccccc2SC1)CSc1cccc2cc[nH]c12`, the inhibition at 10 µM in [1] and in experiment [3] was 8% throughout.

`C[C@@H](CN[C@@H]1COc2ccccc2SC1)CSc1cccc(N)c1O`: the values for the inhibition at 10 µM in [1] and in experiment [3] were 19% and 11%, respectively.

As for `COc1cccc(SC[C@@H](C)CN[C@@H]2COc3ccccc3SC2)c1N`, the values for the inhibition at 10 µM in [1] and in experiment [3] were 18% and 13%, respectively. In the experiment on Heart [2], the inhibition at 1 µM worked out at 21%.

Consider `CCc1cccc(SC[C@@H](C)CN[C@@H]2COc3ccccc3SC2)c1O`, for which the inhibition at 10 µM in [1] and in [3] was 56% throughout. Besides, the inhibition at 1 µM in the experiment with Heart [2] turned out to be 13%.

Turning to `CCOc1ccccc1SC[C@@H](C)CN[C@@H]1COc2ccccc2SC1`, the inhibition at 10 µM amounted to 54% in experiment [1] and 41% in [3].

With `C[C@@H](CN[C@@H]1COc2ccccc2SC1)CSc1cccc(C(N)=O)c1O`, the figures for the inhibition at 10 µM in [1] and in experiment [3] were 65% and 59%, respectively. Also, the inhibition at 1 µM in the experiment with Heart [2] is 43%.

In the case of `C[C@@H](CN[C@@H]1COc2ccccc2SC1)CSc1cccc2ccoc12`, the inhibition at 10 µM in [1] was found to be 82%; in experiment [3], 73%. For the same compound, the inhibition at 1 µM in the experiment on Heart [2] amounted to 68%.

As to `C[C@@H](CN[C@@H]1COc2ccccc2SC1)CSc1cccc(F)c1N`, the inhibition at 10 µM worked out at 19% in [1] and 11% in experiment [3]. For the same compound, the inhibition at 1 µM with Heart [2] came out at 33%.

Consider `Cc1cccc(SC[C@@H](C)CN[C@@H]2COc3ccccc3SC2)c1N`, for which the inhibition at 10 µM in experiment [1] and in experiment [3] was 26% in each case. Moreover, the inhibition at 1 µM with Heart [2] amounted to 35%.

These data come from ChEMBL document CHEMBL1158452, “Na+ currents in cardioprotection: better to be late” (J Med Chem, 2009).
